Screening data deposited in PubChem BioAssay by Sanford-Burnham Center for Chemical Genomics.
Only some compounds are listed: those with a hit (about 0.77% of all), similar ones and a draw of the others.
mIAP inh – inhibitors of mouse IAP, primary screen, biochemical, luminescence, uHTS. purified mouse IAP, CDP-Star luminescence, 30 min. inhibition, % at 10 µM. intestinal alkaline phosphatase [Mus musculus]. actives 0.2% (n = 330,000);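 active = inhibition of at least 40% at 10 µM in the primary screen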;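 also: plate controls were DMSO with enzyme for no effect and no enzyme wells for full effect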
hIAP block – human IAP inhibitors, primary screen, biochemical, luminescence, uHTS. AID 2544, 2010. inhibition, % at 10 µM. Intestinal-type alkaline phosphatase (Homo sapiens), P09923. actives 0.12% (n = 330,000). purified IAP, CDP-Star luminescence, 30 min;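 active = inhibition reaching a set limit with compound at 10 µM in the primary screen, cut at about 35% in these data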;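 also: plate controls were DMSO wells with enzyme for no effect and no-enzyme buffer wells for full effect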
Target sequence (P09923 whole entry, looked up): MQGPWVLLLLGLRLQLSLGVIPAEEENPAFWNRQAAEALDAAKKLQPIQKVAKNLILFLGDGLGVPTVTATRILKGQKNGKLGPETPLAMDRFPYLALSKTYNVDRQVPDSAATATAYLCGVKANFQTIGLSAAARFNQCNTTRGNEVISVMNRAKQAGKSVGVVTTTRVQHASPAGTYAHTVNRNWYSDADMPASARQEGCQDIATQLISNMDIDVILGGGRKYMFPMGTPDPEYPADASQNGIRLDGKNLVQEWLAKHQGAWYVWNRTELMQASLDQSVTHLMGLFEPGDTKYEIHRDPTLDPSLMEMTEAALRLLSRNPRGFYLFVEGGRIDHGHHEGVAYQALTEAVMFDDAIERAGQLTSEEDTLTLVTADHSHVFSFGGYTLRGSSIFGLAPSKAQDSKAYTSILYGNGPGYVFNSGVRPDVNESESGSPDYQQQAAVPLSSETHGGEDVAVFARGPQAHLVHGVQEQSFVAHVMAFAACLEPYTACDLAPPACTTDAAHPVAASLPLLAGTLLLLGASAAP
hIAP act – human IAP activators, primary screen, biochemical, luminescence, uHTS; purified human IAP, CDP-Star luminescence, 30 min; active compounds read high; 1 = vehicle-only enzyme, 0 = enzyme-free background; Intestinal-type alkaline phosphatase (Homo sapiens), P09923; AID 2524, 2010; actives 0.16% (n = 330,000); activation factor at 10 µM;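 active = activation factor of the enzyme at least 2-fold when tested at 20 µM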
mIAP act – activators of mouse IAP, primary screen, biochemical, luminescence, uHTS; activation factor at 10 µM; intestinal alkaline phosphatase [Mus musculus]; actives 0.24% (n = 330,000); muIAP, CDP-Star luminescence, 30 min; active compounds read high; 1 = vehicle-only enzyme signal, 0 = enzyme-free wells;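 active = activation factor of at least 2 at 20 µM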
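System: mouse IAP enzyme. Reagent: CDP-Star chemiluminescent phosphatase substrate. Benchmarks: DMSO wells, no-enzyme wells. Times: 30 min enzyme-substrate-compound incubation at room temperature. Detection: luminescence from enzymatic CDP-Star hydrolysis. Doses: test compounds delivered from DMSO solution.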
bIAP act – bovine intestinal alkaline phosphatase activators, primary screen, biochemical, bovine IAP, CDP-star luminescence; alkaline phosphatase, intestinal [Bos taurus]; purified bovine IAP, 30 min; active compounds read high; fold of DMSO-control signal, blank-subtracted; activation factor at 20 µM; actives 0.17% (n = 200,000); AID 1016, 2008;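 active = activation factor of 2 or more at 20 µM, a signal rise over negative controls twice the positive control's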
bIAP inh – bovine intestinal alkaline phosphatase inhibitors, primary screen, selectivity assay for TNAP inhibitor project, biochemical, bovine IAP, CDP-star luminescence. alkaline phosphatase, intestinal [Bos taurus]. purified bovine IAP, 30 min. inhibition, % at 20 µM. 190,000 tested, under 10 active. AID 1019, 2008;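 active = over 50% inhibition of intestinal alkaline phosphatase at 20 µM in the single-dose screen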
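Incubation: 30 min reaction at room temperature / Material: purified bovine intestinal alkaline phosphatase (IAP) enzyme / Input: enzyme at 1/65,000,000 dilution / Dosing: 20 µM single dose / Signal: CDP-star luminescence signal / Reagent: CDP-star chemiluminescent phosphatase substrate, 30 µM final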
mIAP inh conf – inhibitors of mouse IAP, confirmation, biochemical, luminescence, single concentration. shares compounds with mIAP inh. purified mouse IAP, CDP-Star luminescence, 30 min. inhibition, % at 10 µM. actives 4.7% (n = 11,000). AID 434971, 2010;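 active = inhibition of at least 40% at 10 µM in either of the two replicates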;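 also: plate controls were DMSO wells with enzyme for no effect and buffer wells lacking enzyme for full effect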
Starred values were filed as active, the others as inactive; i = inactive; / = no result given.

SMILES	mIAP inh	hIAP block	hIAP act	mIAP act	bIAP act	bIAP inh	mIAP inh conf
CCCCOc1ccc(NC2=NC3(CCCCC3)N=C(N)N2)cc1	-375.5	1.6	0.984	4.75*	4.6*	-364.9	-452.7
C=CCc1cccc2cc(C(=O)NNC(=O)CC#N)c(=O)oc12	45.2*	-4.6	1.05	0.548	/	/	54.8*
CN1CCC(=NNC(=O)CN(c2ccc([N+](=O)[O-])cc2)S(=O)(=O)c2ccccc2)CC1	11.7	-5.0	1.05	0.883	/	/	/
S=C(NCc1ccc(Cl)cc1Cl)NC1CCCCC1	-440.5	-31.8	1.32	5.41*	1	3.3	-93.0
COc1ccc(S(=O)(=O)/N=C2/NC(=O)/C(=C\c3ccco3)S2)cc1	58.4*	1.9	0.981	0.416	1.4	-40.7	64.3*
O=C(N/N=C/c1cccnc1)c1cc(O)c(O)c(O)c1	42.1*	-14.4	1.14	0.579	/	/	57.7*
NS(=O)(=O)c1ccc(Nc2nc(-c3ccc(O)cc3O)cs2)cc1	40.5*	-6.9	1.07	0.595	1.2	-19.1	59.9*
NC(=O)c1ccc(NC(=O)CC23CC4CC(CC(Br)(C4)C2)C3)cc1	-0.8	-8.0	1.08	1.01	/	/	/
Cc1cc(C)cc(C(=O)Nc2ccc(N3CCCC3)cc2)c1	4.4	7.9	0.921	0.956	1.2	-16.4	/
COc1cccc(NC(=S)NCCC(c2ccccc2)c2ccccc2)c1	i	9.8	0.902	6.21*	1.3	-31.6	-252.7
CCC(=O)Nc1ccc(C(=O)NNC(=O)c2cccc(C)c2)cc1	-2.2	-8.7	1.09	1.02	/	/	/
O=C(NCCCCc1ccccc1)NC[C@@H]1CC[C@@H](Cc2ccc(-c3ccccc3)cc2)O1	-371.3	/	/	4.84*	/	/	-344.2
O=C(Cn1cncn1)c1ccccc1Br	4.8	3.7	0.963	0.952	/	/	/
O=C1C=C(c2ccc3c(c2)OCCO3)C[C@@H](c2ccc(F)cc2)C1	4.8	0.5	0.995	0.952	/	/	/
COC(=O)c1cccn(CC(=O)c2ccc(Cl)cc2Cl)c1=O	1.6	-2.2	1.02	0.984	1.1	-8.1	/
CNC[C@H](Cc1cccc2ccccc12)NC[C@H](CCSC)NCC1CCC(C(C)(C)C)CC1 (some centres undefined)	-2.5	4.4	0.956	1.02	/	/	/
O=C1OC2(c3ccccc31)c1cc(I)c(O)c(I)c1Oc1c2cc(I)c(O)c1I	44.4*	26.4	0.736	0.556	/	/	64.4*
O=C(Nc1ccccc1)Nc1cccc(Cl)c1	-175.8	-13.3	1.13	2.76*	0.9	9.7	-111.4
COc1cc(/C=C/C(=O)/C=C(O)/C=C/c2ccc(O)c(OC)c2)ccc1O	61.4*	/	/	0.386	/	/	53.1*
C#CCOCCOCCOCCNc1nc(N2CCOCC2)nc(N2CCN(C(=O)[C@H]([C@@H](C)CC)n3cc(CCCN=C(N)N)nn3)CC2)n1	-16.0	4.7	0.953	1.16	0.9	6.9	/
O=C(c1ccc([N+](=O)[O-])cc1)N1CCN(Cc2ccccc2[N+](=O)[O-])CC1	7.7	-4.5	1.04	0.923	1.2	-16.1	/
C[C@@H]1O[C@@H](OC2C(O)C(OCCc3ccc(O)c(O)c3)OC(CO)C2OC(=O)/C=C/c2ccc(O)c(O)c2)[C@H](O)[C@H](O)[C@H]1O (some centres undefined)	45.7*	25.6	0.744	0.543	/	/	41.5*
N#Cc1c(SCC(=O)Nc2nc3ccccc3s2)sc2c(O)cc(=O)[nH]c12	60.6*	-18.3	1.18	0.394	/	/	72.6*
CCc1cccc(CC)c1NC(=O)CN1C2CCCC1CC(NC(=O)Nc1cccc(OC)c1)C2 (centres undefined)	-174.8	-91.4	1.91	2.75*	1.4	-38.8	-136.2
COc1ccc(/C=C/C(=O)NCC(c2ccc(F)cc2)N2CCOCC2)cc1OC (centres undefined)	-0.8	-4.6	1.05	1.01	/	/	/
SMILES	mIAP inh	hIAP block	hIAP act	mIAP act	bIAP act	bIAP inh	mIAP inh conf
CCN1CCCc2cc(CN(CCN3CCOCC3)C(=S)Nc3cc(F)cc(F)c3)ccc21	-2.8	1.7	0.983	1.03	0.9	8.4	/
Cc1ccc(S(=O)(=O)N(C)C[C@@H]2Oc3ccc(NC(=O)Nc4cccc5ccccc45)cc3C(=O)N([C@H](C)CO)C[C@H]2C)cc1	-225.1	-9.3	1.09	3.25*	/	/	-113.2
Cc1cc(O)c(CN(C)C)c2c1C(=O)/C(=C/c1ccco1)O2	18.5	-4.1	1.04	0.815	/	/	/
O=C(Nc1ccc(N2CCOCC2)c(F)c1)c1cccs1	1.3	14.8	0.852	0.987	/	/	/
C#CCOCCOCCOCCNc1nc(N2CCN(C(=O)CCCCCCCCCCNC(=O)[C@H](CCCCN)n3cc(C)nn3)CC2)nc(N2CCN(C(=O)CCCCCCCCCCNC(=O)[C@H](CCCN=C(N)N)n3cc(C[C@@H](C)CC)nn3)CC2)n1	-214.8	-27.6	1.27	3.15*	/	/	-295.1
O=C(O)c1cc(S(=O)(=O)Nc2ccc3oc(=O)sc3c2)ccc1O	65.3*	-5.0	1.05	0.347	0.9	8.3	72.1*
O=C(Nc1cccc(Cl)c1)Nc1ccc2c(c1)OCO2	-162.3	5.3	0.947	2.62*	0.8	18.3	-146.2
OC[C@@H]1[C@@H](c2ccccc2)C(c2ccccc2)=NN1c1ccccc1	-126.9	/	/	2.27*	/	/	-115.2
Cc1nn(Cc2ccc(Cl)c(Cl)c2)c(C)c1NC(=O)c1cn(-c2ccccc2)nc1-c1ccccc1	-193.0	-20.5	1.21	2.93*	1	0.0	-161.6
O=C(O)c1ccc2nc(-c3ccco3)c(-c3ccco3)nc2c1	47.7*	-10.8	1.11	0.523	1.3	-25.1	65.9*
C[C@@H]1CN([C@H](C)CO)C(=O)Cc2cc(NS(=O)(=O)c3ccc(Cl)cc3)ccc2O[C@H]1CN(C)Cc1ccc(C(F)(F)F)cc1	4.1	-2.0	1.02	0.959	/	/	/
CCCCOc1ccc(CSCCNC(=S)Nc2ccccc2)cc1	-83.7	-10.9	1.11	1.84	1	1.5	/
COc1ccc(CCNC(=O)c2cc(-c3cc(Cl)cc(Cl)c3)oc2C)cc1	-299.5	-0.2	1	4*	1	-3.2	-107.2
COc1cc(NC(=O)c2n[nH]c(=O)c3ccccc23)cc(OC)c1	0.3	11.5	0.885	0.997	/	/	/
Cc1cc(C(=O)N/N=C/c2ccc([N+](=O)[O-])o2)c(C)o1	47.3*	1.4	0.986	0.527	/	/	68.5*
C(=N\C(/N=C/c1ccco1)c1ccco1)/c1ccco1	73.0*	-19.2	1.19	0.27	1	-4.5	74.9*
Cc1cc(NC(=O)COC(=O)c2cc(S(=O)(=O)N(C)C)ccc2Cl)no1	-12.8	-8.6	1.09	1.13	/	/	/
O=C(Nc1cccc(F)c1)Nc1cccc(Cl)c1	-259.3	-13.9	1.14	3.59*	/	/	-110.7
Cc1ccc(/C=C2\SC(=S)N(/N=C/c3cc([N+](=O)[O-])ccc3O)C2=O)o1	82.0*	18.5	0.815	0.18	1	0.5	86.3*
